# NPY-Y1 PAM-ag = human NPY-Y1 potentiation or agonism, primary screen | hit rate 0.37% among 220,000 | NPY-Y1 expressing cells, potentiator/agonist activation | AID 1304 | activation, % at 3.6 µM | P25929; in the data active means activation above about 33%, passing the limit was not always enough;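 further: cells stimulated with NPY at EC10 then isoproterenol at EC100; 0% = low agonist plus stimulus and 100% = saturating agonist plus stimulus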
# Target sequence (P25929 whole entry, looked up): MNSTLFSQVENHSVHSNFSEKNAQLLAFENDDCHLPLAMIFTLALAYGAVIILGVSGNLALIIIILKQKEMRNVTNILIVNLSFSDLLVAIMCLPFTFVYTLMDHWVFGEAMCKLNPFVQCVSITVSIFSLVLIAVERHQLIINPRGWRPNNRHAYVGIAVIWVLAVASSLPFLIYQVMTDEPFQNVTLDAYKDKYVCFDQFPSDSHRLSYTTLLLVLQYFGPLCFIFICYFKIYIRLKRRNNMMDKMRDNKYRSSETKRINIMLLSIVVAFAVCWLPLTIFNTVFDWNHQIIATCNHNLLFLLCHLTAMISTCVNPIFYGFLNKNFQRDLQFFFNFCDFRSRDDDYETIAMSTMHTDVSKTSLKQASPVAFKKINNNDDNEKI
# Measles CPE = protection of cells from measles virus | Measles virus-infected cells, CPE protection, absorbance | protection (pct of control), % at 4 µM | hit rate 1.5% among 140,000 | AID 841; in the data active means protection mostly above about 24%, no sharp cut-off; inactive means mostly below about 26%
# NPY Y2 blocker = NPY-Y2 (human) receptor antagonism. NPY-Y2 expressing cells, antagonist mode. hit rate 0.99% among 140,000. inhibition, % at 2.7 µM. AID 793; in the data active means inhibition above about 17%;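 further: 0% = vehicle with agonist challenge and 100% = reference antagonist with challenge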
# MDM2 E3 inh = Mdm2 E3 ligase (human) inhibition | cell-based MDM2 ubiquitination luciferase reporter, 2 h; 0 = plate control, 100 = twice control, blank-subtracted | signal enhancement, % at 5 µM | hit rate 0.11% among 210,000;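 active means signal enhancement of 30% or more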;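 further: luminescence tracks abundance of the self-degrading MDM2-luciferase fusion protein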
#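 Timing – 2 h compound exposure at 37 °C · Assay system – mammalian cells stably expressing self-ubiquitinating, self-degrading MDM2 E3–luciferase fusion · Amount – 2000 cells seeded into each well · Measure – % luminescence enhancement versus blank-corrected plate control mean · Measured by – SteadyLite luminescence, 15 min reagent step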
# NPY-Y1 antag = blocks the human neuropeptide Y Y1 receptor | AID 1040 | P25929 | hit rate 1% among 200,000 | HEK293-CNG Y1 cells, membrane potential fluorescence; NPY at EC95, then isoproterenol | inhibition, % at 3.6 µM;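 active means inhibition above the campaign mean inhibition of all tested compounds plus 3 SD, cut at about 20% in these data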;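 further: 0% = DMSO wells given NPY plus isoproterenol and 100% = isoproterenol alone without NPY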
#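 Assay system: HEK293 cells with Y1 receptor plus CNG channel | Probe or stimulus: NPY (25 nM), isoproterenol (1 µM), Ro 20-1724 (25 µM) | Timing: Compound incubation 1 h at room temperature, readout 45 min post-stimulation | Measured by: Membrane-potential fluorescent dye readout | Benchmarks: High control isoproterenol alone, low control NPY with isoproterenol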
# NPY-Y2 PAM-ag = potentiates or activates human NPY-Y2 receptor. P49146. cells expressing NPY-Y2, potentiator/agonist read-out. activation, % at 3.6 µM. hit rate 0.45% among 220,000. AID 1359; in the data active means activation above about 27%;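 further: cells stimulated with NPY near EC25 plus isoproterenol at EC100; 0% = vehicle plus submaximal agonist and 100% = vehicle plus saturating agonist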
# NPY-Y2 pot conf = confirmation of human NPY-Y2 receptor potentiators or agonists. shares compounds with NPY-Y2 PAM-ag. cell-based NPY-Y2 potentiator/agonist assay. activation, % at 3.6 µM. hit rate 20% among 450. AID 1539; in the data active means activation above about 33%
# NPY-Y1 counter = counter-screen for NPY-Y2 potentiators or agonists: NPY-Y1 potentiators or agonists. shares compounds with NPY-Y2 PAM-ag. Y1 HEK293-CNG cells, membrane potential fluorescence. activation, % at 3.6 µM. hit rate 20% among 450. AID 1651; in the data active means activation above about 45%;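 further: cells stimulated with submaximal NPY then isoproterenol with phosphodiesterase inhibitor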
# NPY-Y1 ag 2 = counter-screen for NPY-Y2 potentiators: agonists of human NPY-Y1; HEK293 Y1-CNGC, membrane potential fluorescence, agonism; hit rate 37% among 450; activation, % at 3.6 µM; shares compounds with NPY-Y2 PAM-ag;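 active means activation above the mean of DMSO-only control wells plus 3 SD, cut at about 18% in these data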;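 further: cells stimulated with 1 µM isoproterenol plus the PDE inhibitor Ro 20-1724; 0% = isoproterenol with DMSO and no NPY and 100% = 40 nM NPY; Y1 agonists lower the membrane potential dye signal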
# CNGC inhibitor = counter-screen for NPY-Y2 potentiators: inhibitors of CNG channel activity. shares compounds with NPY-Y2 PAM-ag. HEK293-CNG parental, isoproterenol cAMP, membrane potential fluorescence. inhibition, % at 3.6 µM. hit rate 32% among 450. AID 1703;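 active means inhibition above the control-well mean plus 3 SD of those wells, cut at about 22% in these data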;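 further: 0% = DMSO with isoproterenol and 100% = DMSO without isoproterenol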
# Y2 agonist ctr = counter-screen for NPY-Y2 potentiators: agonists of human NPY-Y2 | HEK293 Y2/CNGC cells, membrane potential fluorescence, agonist mode | hit rate 56% among 450 | shares compounds with NPY-Y2 PAM-ag | AID 1710 | activation, % at 3.6 µM;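 active means activation above the mean of solvent-only control wells plus 3 SD, cut at about 10% in these data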;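 further: cells stimulated by isoproterenol with no NPY added so direct agonism is tested; 0% = DMSO with isoproterenol alone and 100% = NPY at EC100 plus isoproterenol; agonism lowers probe fluorescence through less cAMP and CNG channel opening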
# Starred values were filed as active, the others as inactive; . = no result given. Most compounds without a hit are left out; they make up all but 2.8% or so of the library.
SMILES,NPY-Y1 PAM-ag,Measles CPE,NPY Y2 blocker,MDM2 E3 inh,NPY-Y1 antag,NPY-Y2 PAM-ag,NPY-Y2 pot conf,NPY-Y1 counter,NPY-Y1 ag 2,CNGC inhibitor,Y2 agonist ctr
CCN(CC)c1cc(C)c2cc(NC(=O)c3cccs3)ccc2n1,35,.,.,0,-4,28*,33,53*,35*,45*,35*
COc1cc2c(cc1NC(C)=O)CCCC2,11,21,0,-11,-5,-2,.,.,.,.,.
Clc1ccccc1CN1CCN(/N=C/C=C/c2ccco2)CC1,-9,.,.,-8,.,-8,.,.,.,.,.
NC(=NCCc1c[nH]c2ccccc12)NC(=O)c1ccc(Cl)cc1,27,.,.,-2,-1,28*,26,30,39*,37*,42*
C=CCc1ccccc1OCC(O)CN1CCN(C(=O)OCC)CC1 (stereo unspecified),31,7,8,1,3,35*,11,13,20*,1,6
CC(=O)c1c(C)[nH]c(C(=O)COC(=O)CN(C)S(=O)(=O)c2ccc(Cl)cc2)c1C,-8,5,2,-15,0,5,.,.,.,.,.
Cc1c(C(=O)O)[nH]c2ccc([N+](=O)[O-])cc12,18,.,.,-3,-9,30*,28,36,39*,21,31*
COc1ccc(N2CCN(CC(O)COc3ccccc3[N+](=O)[O-])CC2)cc1 (stereo unspecified),39,7,2,-3,0,37*,32,31,49*,7,34*
N#CCC(=O)c1sccc1-n1cccc1,-23,.,.,-2,1,0,.,.,.,.,.
COCCOC(=O)C(CC(=O)O)NCc1ccco1 (stereo unspecified),15,.,.,-14,.,48*,0,-3,2,12,15*
Nc1c(-c2cccc(Cl)c2)cnn1-c1cccc(C(F)(F)F)c1,36,5,1,6,2,42*,61*,68*,61*,47*,74*
O=C(COC(=O)COc1ccccc1Cc1ccccc1)Nc1cccnc1Cl,-21,27,2,-3,2,10,.,.,.,.,.
CC1(C(=O)OCC(=O)Nc2ccc3ccccc3c2)CC1(Cl)Cl (stereo unspecified),-13,.,.,-7,-1,-20,.,.,.,.,.
Cc1ncccc1C(=O)N1CCCC(C(=O)c2ccc3c4c(cccc24)CC3)C1 (stereo unspecified),-9,.,.,2,0,72*,1,2,-7,7,8
CN1C/C(=N\S(=O)(=O)c2ccccc2)N(C)C1=O,39,12,-1,-2,10,101*,-2,6,-1,1,0
O=C(NCc1ccco1)c1ccccc1-c1nc(-c2ccc(F)cc2)no1,-13,.,.,-13,.,-12,.,.,.,.,.
CCOC(=O)c1cccnc1NC(=O)c1ccccc1,6,8,0,15,8,-2,.,.,.,.,.
C=C(C)C(=O)Nc1cccc(C2=NOC3(C2)C[C@H](C(N)=O)N(C(=O)c2ccccc2C(=O)c2ccccc2)C3)c1 (stereo partly specified),.,.,.,11,.,.,.,.,.,.,.
